Shown are actives, neighbours in structure and some others; about 2.8% of the full set was active somewhere.
pPAFAH inh – inhibitors of human plasma PAF acetylhydrolase (pPAFAH); recombinant pPAFAH, FP-rhodamine probe fluorescence polarization; AID 463082; 330,000 tested, 1.5% active; Q13093; inhibition, % at 3.39 µM;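 active = inhibition above the mean inhibition across the screen plus 3 SD, cut at about 25% in these data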;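 also: inhibitors block binding of the rhodamine activity-based probe so polarization drops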
PAFAH1B3 inh – inhibitors of human PAFAH1B3; Q15102; 340,000 tested, 0.28% active; recombinant PAFAH1B3, FP-rhodamine probe, fluorescence polarization; AID 492972; inhibition, % at 3.39 µM;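 active = inhibition above the screen-wide average of all tested compounds plus 3 SD, cut at about 25% in these data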
Target sequence (Q15102 whole entry, looked up): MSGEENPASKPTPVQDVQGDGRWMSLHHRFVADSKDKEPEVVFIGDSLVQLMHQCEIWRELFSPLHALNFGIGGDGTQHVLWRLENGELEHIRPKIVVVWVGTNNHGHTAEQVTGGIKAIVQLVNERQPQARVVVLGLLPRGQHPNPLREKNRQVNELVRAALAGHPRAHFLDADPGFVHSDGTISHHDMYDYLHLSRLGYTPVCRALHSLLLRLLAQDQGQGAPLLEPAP
mABHD4 FP – inhibits mouse alpha/beta hydrolase domain 4 | Q8VD66 | purified mABHD4, FP-Rh probe fluorescence polarization | inhibition, % at 8.92 µM | 370,000 tested, 0.54% active;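 active = inhibition exceeding the mean over every tested compound plus 3 SD, cut at about 30% in these data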
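Assay system: mouse ABHD4 enzyme, wild type / Also added: fluorescent activity-based probe FP-Rh / Doses: single nominal dose of 8.92 µM, 0.89% DMSO final / Timing: 45 min compound pre-incubation plus 60 min probe step, 25 °C / Signal: FP readout, ex 525 nm / em 598 nm / Control set: S159A mutant/DMSO as 100%, compound-well median as 0%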
PAFAH2 FP inh – inhibitors of human PAFAH2. Q99487. recombinant PAFAH2, FP-rhodamine activity probe, fluorescence polarization. inhibition, % at 3.39 µM. 340,000 tested, 0.99% active. AID 492956;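 active = inhibition above the mean over all tested compounds plus 3 SD, cut at about 30% in these data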;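 also: inhibitors block probe labeling of enzyme so polarization drops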
PAFAH1B2 inh – inhibitors of human PAFAH1B2; P68402; recombinant PAFAH1B2, FP-rhodamine activity probe, fluorescence polarization; inhibition, % at 3.39 µM; 340,000 tested, 1.2% active;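 active = inhibition above the mean of all tested compounds plus 3 SD, cut at about 24% in these data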
Target sequence (P68402 whole entry, looked up): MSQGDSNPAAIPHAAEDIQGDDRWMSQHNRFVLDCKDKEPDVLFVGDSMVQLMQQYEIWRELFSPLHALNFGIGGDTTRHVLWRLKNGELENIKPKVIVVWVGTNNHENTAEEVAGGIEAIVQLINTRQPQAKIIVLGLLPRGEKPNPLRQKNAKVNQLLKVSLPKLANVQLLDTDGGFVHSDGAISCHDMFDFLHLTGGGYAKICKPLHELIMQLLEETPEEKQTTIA
HTRA1 inhibitor – HTRA1 (human) protease inhibition. Q92743. recombinant HTRA1, FP-rhodamine activity-based probe, fluorescence polarization. inhibition, % at 5.96 µM. 340,000 tested, 0.5% active; in the data active = inhibition above about 36%
pPAFAH confirm – pPAFAH (human) inhibition, confirmed. 2,300 tested, 72% active. recombinant pPAFAH, FP-Rh probe fluorescence polarization. AID 463230. inhibition, % at 3.39 µM. shares compounds with pPAFAH inh;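 active = mean inhibition of the triplicate above the hit cutoff set for the earlier primary screen, cut at about 25% in these data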
HTRA1 conf – HTRA1 (human) inhibition, confirmation. shares compounds with HTRA1 inhibitor. recombinant HTRA1, FP-rhodamine activity-based probe, fluorescence polarization. inhibition, % at 5.96 µM. 1,600 tested, 66% active. AID 540248;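 active = mean inhibition over three repeats above a set limit taken from the earlier primary screen, cut at about 37% in these data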;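 also: inhibitors block probe binding so polarization drops and inhibition rises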
mABHD4 conf – ABHD4 (mouse) inhibition, FP confirmation | shares compounds with mABHD4 FP | purified mABHD4, FP-Rh probe fluorescence polarization | inhibition, % at 8.92 µM | 1,800 tested, 55% active | AID 720658;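 active = mean inhibition across replicates above the hit cutoff set in the primary screen, cut at about 30% in these data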
A number is an active result; n = inactive; x = no result given.

SMILES	pPAFAH inh	PAFAH1B3 inh	mABHD4 FP	PAFAH2 FP inh	PAFAH1B2 inh	HTRA1 inhibitor	pPAFAH confirm	HTRA1 conf	mABHD4 conf
O=C(O)c1ccc(-n2c(O)c(/C=C3\C=Nc4ccccc43)c(=O)[nH]c2=O)cc1	n	n	n	n	n	n	x	x	x
c1ccc2c(c1)-c1cccc3cccc-2c13	n	n	n	n	n	n	x	x	x
O=CNc1ccc(OP(=O)(Oc2ccccc2)Oc2ccccc2)cc1	n	n	n	n	n	n	x	x	x
CCN(CC)c1ccc(N=Cc2c(O)n(Cc3ccccc3)c(=O)[nH]c2=O)cc1	n	n	n	n	n	n	x	x	x
CN(C)[C@@H]1C(=O)C(C(N)=O)=C(O)[C@@]2(O)C(=O)C3=C(O)c4c(O)cccc4[C@@](C)(O)[C@H]3[C@H](O)[C@@H]12	82	57	63	64	35	51	75	n	x
Cc1cccc2nc(-c3ccccc3)c(-c3ccc(CN4CCC(n5c(=O)[nH]c6cc(Cl)ccc65)CC4)cc3)nc12	x	x	n	x	x	x	x	x	x
Cc1cc(O)c(CN2CC=C(c3ccccc3)CC2)cc1C(C)C	n	n	n	n	n	n	x	x	x
CCN(CC)c1ccc(N=Cc2c(O)n(-c3ccccc3)c(=O)[nH]c2=O)cc1	49	n	67	n	n	40	n	n	n
O=C(COC(=O)Cc1ccccc1)NC12CC3CC(CC(C3)C1)C2	35	n	n	55	n	n	41	x	x
O=c1[nH]c(=S)n(-c2ccc(Cl)cc2)c(O)c1C=Nc1ccc(N2CCOCC2)cc1	43	n	40	n	n	n	n	x	n
c1cncc(-c2ccc3n2Cc2cnnn2-c2ccccc2-3)c1	x	x	n	x	x	x	x	x	x
Cn1cccc1/C=C1/C(=O)NC(=O)N(C(C)(C)C)C1=O	n	n	n	n	n	n	x	x	x
CC(=O)c1ccc2c(c1)C1C(Cl)C(Sc3ccccc3[N+](=O)[O-])CC1C(C(=O)O)N2 (stereo unspecified)	54	31	54	42	n	88	27	71	104
CCOC(=O)CNC(=O)N1Cc2cc(Br)ccc2-n2nncc2C1	x	x	n	x	x	x	x	x	x
Oc1ccc(/C=N/NP(=S)(c2ccccc2)c2ccccc2)c(O)c1O	41	n	n	n	n	75	63	85	x
CN1C(=O)/C(=C/c2cccn2-c2ccc3ccccc3c2)C(=O)NC1=S	39	n	65	39	39	60	n	n	n
CCN(CC)c1ccc(N=Cc2c(O)[nH]c(=O)[nH]c2=O)cc1	45	n	57	n	n	53	n	n	n
COc1ccc(Cn2c(O)c(/C=N/NC(=O)c3ccccc3)c(=O)[nH]c2=O)cc1	n	n	n	n	n	n	x	x	x
O=C(c1ccc2nc(-c3ccco3)c(-c3ccco3)nc2c1)N1CCC2(CC1)OCCO2	62	n	x	n	n	n	n	x	x
CCOc1ccccc1-n1c(O)c(C=Nc2ccc(N(CC)CC)cc2)c(=O)[nH]c1=O	44	n	67	n	n	58	n	n	n
Nc1ccc(Br)cc1	x	n	n	n	n	n	x	x	x
O=[N+]([O-])c1cccc(O)c1	n	n	n	n	n	n	x	x	x
CCN(CC)c1ccc(N=Cc2c(O)n(-c3ccccc3C)c(=O)[nH]c2=O)cc1	38	n	64	n	n	60	n	x	n
O=C(N/N=C/c1c(O)n(CCc2ccc(F)cc2)c(=O)[nH]c1=O)c1ccccc1	n	x	n	x	x	x	x	x	x
CCOP(=O)(C#CC(C)(C)C)C(C)(O)c1ccccc1 (stereo unspecified)	n	n	n	n	n	n	x	x	x
O=C(O)c1cccc2c1NC(C(=O)O)C1CC(Sc3ccccc3[N+](=O)[O-])C(Cl)C21 (stereo unspecified)	96	49	82	82	31	93	79	60	x

Screening results: PubChem, The Scripps Research Institute Molecular Screening Center
